The sample as a whole holds a higher share of hits than the screen did.
Yeast lifespan up = yeast lifespan extension. S. cerevisiae growth with nicotinamide, OD615; deaD strain in restrictive glucose medium. inhibition of the nicotinamide effect, % at 10 µM. actives 0.68% (n = 130,000);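 active means inhibition above a set limit, placed 3 SD over the median of all compounds, cut at about 26% in these data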;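 further: 0% = nicotinamide-treated wells and 100% = cells grown without nicotinamide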
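System: DeaD-strain S. cerevisiae / Buffer or medium: CSMM-D, restrictive glucose (dextrose) synthetic minimal medium / Probe or stimulus: nicotinamide, 1.5 mM, co-present with compound / Compound: one concentration, 10 µM, DMSO 0.25% / Incubation: 48 h compound exposure at 30 °C, humidified / Technique: optical density (absorbance) at 615 nm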
PostGolgi ctrl = inhibits growth of the yeast control strain; efflux-deficient yeast background strain, growth absorbance A615, 16 h; inhibition, % at 10 µM; actives 5% (n = 98,000); AID 738
Yeast growth inh = reduces growth of yeast BB579 in restrictive medium; S. cerevisiae BB579 growth, OD615, 48 h; inhibition, % at 10 µM; actives 0.51% (n = 140,000); AID 804;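 active means inhibition above a set limit, 3 SD over the mean compound inhibition, cut at about 44% in these data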
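Test system: DeaD yeast strain BB579 / Buffer or medium: restrictive glucose-based CSMM-D medium / Doses: single 10 µM dose / Schedule: 4 h cell preincubation, 48 h compound exposure, 30 °C humidified / Technique: culture absorbance at 615 nm / Controls: amphotericin B positive control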
PostGolgi yeast = growth inhibition of a yeast mutant, post-Golgi transport screen; post-Golgi transport phenotypic cell assay; inhibition, % at 10 µM; actives 0.9% (n = 98,000);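 further: yeast cells grown in 1536-well plates; yeast grown about 18 h at 30C before absorbance read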
Starred values were filed as active, the others as inactive; · = not tested or not shown. Unless noted, no stated cut-off is given here; in the data, active means inhibition above about 30%; inactive means the rest.

SMILES	Yeast lifespan up	PostGolgi ctrl	Yeast growth inh	PostGolgi yeast
Cc1cc(OCC(=O)N2CCc3ccccc3C2)c2c(-c3ccccc3)cc(=O)oc2c1	-4	51*	-35	5
CCCCSC1=C(C#N)C(c2ccccc2C)CC(=O)N1 (centres undefined)	0	33*	-65	11
O=S(=O)(c1ccc(Oc2ccc(S(=O)(=O)N3CCOCC3)cc2)cc1)N1CCOCC1	-5	0	-50	11
O=C(N/N=C/c1cccc(OCc2ccccc2)c1)c1cccs1	-23	37*	-66	9
COc1cccc(NC(=O)CSc2nnc(-c3cc(-c4ccccn4)nc4ccccc34)o2)c1	-11	50*	-104	-7
Nn1c(N2CCCCC2)nc2ccccc21	3	1	-8	11
COc1ccc(C(C[N+](=O)[O-])c2c(-c3ccccc3)cc3ccccn23)cc1OC (centres undefined)	25	11	19	7
CCc1cc(=O)oc2c(C)c(OCC(=O)N3CCCc4ccccc43)ccc12	-14	33*	-51	13
CCOC(=O)N1C(=O)C2(CCCCC2)N(c2ccccc2Cl)C1=S	37*	·	0	·
CC(=O)c1c(C(C)=O)c(C)n(-c2nc(-c3ccc(C)c(C)c3)c(C)s2)c1C	-7	48*	-32	-1
O=C(O)c1sccc1SCc1ccc(Cl)cc1Cl	8	1	-64	4
O=C(O)c1ccc2c(c1)C(=O)N(CCC1=CCCCC1)C2=O	-9	2	-27	-7
Cc1ccc(C)c(N2CCN(C(=O)c3ccc(CS(=O)(=O)c4ccccc4C)o3)CC2)c1	-7	38*	-67	5
O=C(NCCO)C(F)(F)C(F)(F)C(F)(F)OC(F)(C(=O)NCCO)C(F)(F)F (centres undefined)	-9	-3	17	-4
CN(C)c1ncc(S(=O)(=O)c2ccc(Cl)cc2)c(-c2ccc(Cl)cc2Cl)n1	-5	49*	-18	2
CCc1ccc(OCc2nc(-c3ccccn3)no2)c(Br)c1	-23	27	-41	9
CC(C)NC(=S)N/N=C1\CCCCC1C1CCCCC1 (centres undefined)	-13	30*	33	-5
CCC(=O)Nc1ccccc1-c1nnn(CC(=O)N2c3ccccc3CC2C)n1 (centres undefined)	-4	12	-8	5
Cc1cc(NCCC(C)C)n2nc(C)c(-c3ccccc3)c2n1	-22	53*	5	-1
CCc1ccccc1NC(=O)CSc1nnc(-c2ccco2)n1N	-10	0	-16	3
CC1Cc2ccccc2N1CC(=O)NCc1ccc2c(c1)OCO2 (centres undefined)	-2	·	-16	·
COc1ccc2c(CC(=O)OCC(=O)c3ccc(F)cc3)coc2c1	-4	18	-14	-4
CCN1CCCC1CN(Cc1cc2ccc(C)cc2[nH]c1=O)C(=S)Nc1cccc(OC)c1 (centres undefined)	4	·	-21	·
COc1ccc(C(=O)NC(C(=O)NCC(=O)Nc2c(C)cccc2C)C(C)C)cc1 (centres undefined)	0	·	-1	·
Cc1ccc(S(=O)(=O)Nc2ccnc3ccccc23)cc1	-6	4	-54	-2
SMILES	Yeast lifespan up	PostGolgi ctrl	Yeast growth inh	PostGolgi yeast
O=c1c2c(n3cnnc3n1-c1ccccc1)-c1ccccc1CC21CCCCC1	10	20	-41	13
COC(=O)c1cccc2c1-c1ccccc1/C2=N/O	-15	47*	-61	-9
Cc1ccc(CNC(=O)CCc2nc(-c3cccs3)no2)cc1	-10	43*	-65	-7
Cc1ccc(-c2nn(CC(=O)NCCN3CCOCC3)c(=O)c3ccccc23)cc1	-10	-1	0	-4
CCN(CC)C(=O)CCNS(=O)(=O)c1ccc(C)cc1	-2	-9	-5	-1
O=C(Nc1ccc(CN2CCOCC2)cc1)c1cc2ccccc2o1	-16	23	-28	38*
COc1ccccc1-n1c(=S)sc2c(=O)n(Cc3ccco3)c(SC)nc21	-5	45*	-15	0
COc1ccc(S(=O)(=O)Nc2ccccc2SC)cc1C	3	36*	-48	1
OCc1nc2ccccc2n1CCCOc1ccc(Br)cc1	-9	45*	-6	1
Cc1[nH]nc(-c2ccc(O)c(C)c2O)c1Oc1ccccc1	-9	38*	-50	2
CSc1nsc(SCC(=O)Nc2ccc(Br)cn2)n1	-14	38*	-38	0
Cc1c(C(=O)NN2CCN(C)CC2)cccc1[N+](=O)[O-]	-13	29	-30	0
O=C(Nc1ccccc1)NC1CCCCC1	42*	-3	-5	2
Cc1ccc(NC(=O)CN(C)C(=O)c2ccc(C(F)(F)F)cc2)cc1	3	·	-14	·
O=C(Nc1ccccc1Cl)c1cc(S(=O)(=O)N2CCOCC2)cs1	2	31*	-41	1
O=c1cc2c(nn1Cc1cccc(Cl)c1)-c1ccccc1CC2	3	76*	-36	20
CC1CN(CCCCOc2ccc(C(C)C)cc2)CC(C)O1 (centres undefined)	-7	53*	-9	97*
CN(C(=S)NC(=O)CCCOc1ccc(Cl)cc1Cl)c1ccccc1	-18	7	-27	0
Cc1ccc2cc(CN(Cc3ccc4c(c3)OCO4)Cc3nnnn3Cc3ccco3)c(=O)[nH]c2c1	-2	30*	-73	11
COc1ccnc(N2CCN(c3ccccc3)CC2)c1C#N	-28	2	-1	3
COc1ccc2c(c1)OC13CCCCC1C2C(C(=O)c1ccccc1)C(=O)N3 (centres undefined)	-4	-10	-6	-6
CCOC(=O)c1sc(=S)n(C)c1NC(=O)c1ccccc1Cl	9	·	-38	·
Cc1ccc(NC(=O)CCCCCCCCCCC2COCCO2)c(C)c1 (centres undefined)	-4	·	-14	·
O=C(/C=C/c1cc([N+](=O)[O-])ccc1OC(F)F)Nc1cccc2ccccc12	-5	·	6	·
CCOC(=O)N1CCN(c2ncnc3c2[nH]c2ccc(OC)cc23)CC1	-7	37*	-29	-5
SMILES	Yeast lifespan up	PostGolgi ctrl	Yeast growth inh	PostGolgi yeast
Cc1ccc2[nH]c(C)c(CCNC(=O)C3CCCCC3C(=O)OCC(F)(F)F)c2c1 (centres undefined)	-2	·	9	·
Cc1cccc(OCC2=NS(=O)(=O)c3ccccc3N2)c1	-7	15	-27	1
CCOc1cccc(SCc2noc(C(=O)NCC3CCCO3)c2C(=O)O)c1 (centres undefined)	-10	-4	-45	17
COc1ccc(/C=N/OCC(=O)N(Cc2ccc(OC)cc2)c2ccccc2C(=O)O)cc1	2	·	-11	·
Cn1c(=O)c2c(nc(Br)n2Cc2ccc3ccccc3c2)n(C)c1=O	38*	4	-7	13
COc1ccc2nc(NC(=O)C(NS(=O)(=O)c3cccc4nsnc34)C(C)C)sc2c1 (centres undefined)	-7	-2	-25	5
Cc1ccc(NC(=O)c2ccccc2N(C)S(C)(=O)=O)cc1C	-12	5	-57	2
CSc1nc2ccccc2n1CC(=O)Nc1cc(C(F)(F)F)ccc1N1CCOCC1	-17	-9	10	-7
